Measurements published in ChEMBL document CHEMBL2384977, “Synthesis and biological evaluation of novel styryl benzimidazole derivatives as probes for imaging of neurofibrillary tangles in Alzheimer's disease” (Bioorg Med Chem, 2013).

Key:
[1] = 1-Octanol-PBS buffer partition coefficient, log P of the compound at 0.37 MBq after 2 mins by gamma counting analysis; assay type: physicochemical
[2] = test system: Brain; test: Ratio of drug level in ddY mouse brain at 13.2 to 20.6 kBq, iv measured at 2 mins to drug level in ddY mouse brain at 13.2 to 20.6 kBq, iv measured at 60 mins; assay type: ADME, organism-based; settings: in vivo
In short: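 Tail-vein injection of the 125I tracer (13.2–20.6 kBq, saline with ethanol) into male 5-week-old ddY mice. The ratio is brain uptake (%ID/g) at 2 min divided by brain uptake at 60 min, from groups of 5 animals.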

SMILES | logP at 2 min [1] | Ratio [2]
CN(C)c1ccc(/N=N/c2nc3ccc([125I])cc3s2)cc1 | 3.84 | 0.33
CNc1ccc(/N=N/c2nc3ccc([125I])cc3s2)cc1 | – | 0.33
